Data on 11 molecules can be found in ChEMBL document CHEMBL1156228 (2010).

Each structure is given as a SMILES string. “And” between values parts separate entries of the source, which are not always exact repeats. Identical values can stand only once.

The nature of test [1]: Antioxidant activity assessed as superoxide radical-scavenging activity at 100 uM by EPR spectroscopy. It is filed as functional. In a few lines:
(§1)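 Superoxide generated by xanthine (0.2 mM) plus xanthine oxidase (0.02 U/ml) in PBS pH 7.4 containing DEPMPO spin trap (1 mM) and DTPA (0.1 mM), with or without derivative. The DEPMPO-OOH adduct was measured by EPR and double-integrated. Signal is expressed as percent of the level without derivative.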

Test [2] in a line: Antioxidant activity assessed as superoxide radical-scavenging activity at 1 mM by EPR spectroscopy. It is filed as functional. In outline: as §1
Test [3] can be described thus: Antioxidant activity assessed as peroxyl radical-scavenging activity at 1 mM by EPR spectroscopy. It is filed as functional. In a few lines: (§2)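 Alkylperoxyl radicals generated by thermolysis of 2,2-azobis-2-amidinopropane dihydrochloride (25 mM) in aerobic PBS at 37°C. EPR run in PBS pH 7.4 with DEPMPO (1 mM) and DTPA (0.1 mM), with or without derivative. The DEPMPO-OOR adduct was quantified by double integration and expressed as percent of the untreated level.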

Test [4] can be described thus: Antioxidant activity assessed as peroxyl radical-scavenging activity at 100 uM by EPR spectroscopy. The format is functional. In outline: as §2
The test system of a further test is CHO. The experiment in a line: Antioxidant activity in CHO cells assessed as protection from H2O2-induced toxicity at 50 uM pretreated for 2 hrs before H2O2 challenge measured after 1 hr by MTT assay. It is filed as functional, Cricetulus griseus. In a few lines:
(§3)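 Cells grown to 80% confluence at 37°C in 5% CO2, trypsinized and seeded at about 7,000 cells/well. After 24–48 h they were exposed to derivative for 2 h, then to H2O2 at 1 mM for 1 h. Viability was read by MTT-to-formazan conversion, with at least 6 repeats.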
Background: Tetrazolium dyes change colour on reduction, which living cells bring about.

A short description of test [5]: Antioxidant activity in HSMC assessed as protection from H2O2-induced toxicity at 50 uM pretreated for 2 hrs before H2O2 challenge measured after 1 hr by MTT assay. It is filed as functional, Homo sapiens. In a few lines:
as §3

Regarding `COc1ccc(CCN(C)CCCC(CNC(=O)C2=C(c3ccccc3)C(C)(C)N(O)C2(C)C)(c2ccc(OC)c(OC)c2)C(C)C)cc1OC` (centres undefined), the Activity in test [1] turned out to be 79.3%; in test [2], 100%; in test [3] it was 100%; in test [4], 86.1%; with CHO, 68.3%; in test [5] it was 47.5%.

As for `COc1ccc(CCN(C)CCCC(CNC(=O)CC2(C)CCC(C)(C)N2O)(c2ccc(OC)c(OC)c2)C(C)C)cc1OC` (centres undefined), the Activity in test [1] is 70.7% and 78.1%; in test [2], 100%; in test [3], 100%; in test [4] it was 89.2%; with CHO, 54%; in test [5], 44%.

As to `COc1ccc(CCN(C)CCCC(CNC(=O)C2CC(C)(C)N(O)C(C)(C)C2)(c2ccc(OC)c(OC)c2)C(C)C)cc1OC` (centres undefined), the Activity in test [1] was determined as 76.5%; in test [2] it was 100%; in test [3], 90.1%; with CHO, 50.3%; in test [5] it was 40.2%.

Take `COc1ccc(CCN(C)CCC[C@@](CNC(=O)C2=CC(C)(C)N(O)C(C)(C)C2)(c2ccc(OC)c(OC)c2)C(C)C)cc1OC`: the Activity in test [1] was determined as 66.5%; in test [2], 100%; in test [3], 100%; in test [4] it was 91.4%; in the test with CHO, 46.1%; in test [5], 33.1%.

`COc1ccc(CCN(C)CCCC(CNC(=O)C2CC(C)(C)N(O)C2(C)C)(c2ccc(OC)c(OC)c2)C(C)C)cc1OC` (centres undefined): the Activity in test [1] was 84.2%; in test [2], 100%; in test [3], 100%; in test [4] it was 98%; in the test with CHO it was 62.1%; in test [5], 40.2%.

`COc1ccc(CCN(C)CCCC(CNC(=O)C2=CC(C)(C)N(C)C2(C)C)(c2ccc(OC)c(OC)c2)C(C)C)cc1OC` (centres undefined): the Activity is 60.7% in test [2], 89.8% in test [3], 55.5% in the test with CHO and 48.7% in test [5].

Turning to `COc1ccc(CCN(C)CCCC(CNC(=O)C2=CC(C)(C)N(O)C2(C)C)(c2ccc(OC)c(OC)c2)C(C)C)cc1OC` (centres undefined), the Activity was determined as 55.2% in test [2], 14.9% in test [3], 48.9% in the test on CHO and 59.1% in test [5].

Turning to `COc1ccc(CCN(C)CCCC(CNC(=O)C2=CC(C)(C)NC2(C)C)(c2ccc(OC)c(OC)c2)C(C)C)cc1OC` (centres undefined), the Activity in test [2] stood at 34.9%; in test [3] it was 84.1%; in the test on CHO, 53.5%; in test [5], 53.7%.

With `COc1ccc(CCN(C)CCCC(CNCC2=CC(C)(C)NC2(C)C)(c2ccc(OC)c(OC)c2)C(C)C)cc1OC` (centres undefined), the Activity in test [1] turned out to be 73.8%; in test [2] it was 100%; in test [3] it was 100%; in test [4], 89.8%; in the test on CHO, 71.2%; in test [5], 39.1%.

For the molecule `COc1ccc(CCN(C)CCCC(CNC(=O)C2=C(C)C(C)(C)N(O)C2(C)C)(c2ccc(OC)c(OC)c2)C(C)C)cc1OC` (centres undefined), the Activity in test [1] was 78.2%; in test [2], 100%; in test [3] it was 100%; in test [4], 100%; with CHO, 60%; in test [5], 39.7%.

Consider `COc1ccc(CCN(C)CCCC(CNCC2=CC(C)(C)N(O)C2(C)C)(c2ccc(OC)c(OC)c2)C(C)C)cc1OC` (centres undefined), for which the Activity turned out to be 88.5% in test [1]; 100% in test [2]; 100% in test [3]; 92.9% in test [4]; 63.6% with CHO; 43.3% in test [5].
